Results on three compounds are retold here after ChEMBL document CHEMBL1828578, “Antimalarial activities of new guanidylimidazole and guanidylimidazoline derivatives” (J Med Chem, 2011).

The nature of data set [1]: Metabolic stability of the compound in rhesus monkey microsomes assessed as half life at 1 uM by LC-MS analysis. The data set is classed as ADME, Macaca mulatta, Microsome.
For data set [2], the system named is Plasmodium falciparum. The experiment in a line: Antimalarial activity against […] of Plasmodium falciparum TM91C235 after for 3 days by microdilution technique. The following applies: TM91C235, 72 h. The data set is classed as functional, organism-based. The method in brief:
(§1)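 P. falciparum clones were tested in vitro using a modified semiautomated microdilution technique.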
A general note: Broth dilution looks for growth in wells or tubes with falling amounts of substance.

Data set [3] concerns Plasmodium falciparum. The experiment in a line: Antimalarial activity against […] of Plasmodium falciparum W2 after for 3 days by microdilution technique. The data set is classed as functional, organism-based. The following applies: W2, 72 h. The method in brief:
as §1

In data set [4] the test system is Plasmodium falciparum. Put plainly: Antimalarial activity against sporozoites stage of Plasmodium falciparum D6 after 3 days by microdilution technique. It counts as functional, organism-based. The following applies: D6, 72 h, in the assay text read “blood stage” for “sporozoites stage”. An outline of the steps:
as §1

The test system of data set [5] is Plasmodium cynomolgi. Put plainly: Antimalarial activity against sporozoites stage of Plasmodium cynomolgi infected in Rhesus monkey assessed as delay in patency at 50 mg/kg/day, po administered one day before infection, on day of infection and one day post infection. It counts as functional. An outline of the steps: (§2)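 Causal prophylaxis test in Rhesus monkeys inoculated with P. cynomolgi sporozoites, two monkeys per group. Drug was given orally on days −1, 0 and +1 relative to inoculation. Patency was the first day parasites were detected in blood smears, and the delay was counted against vehicle-treated controls.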

Data set [6] in a line: Metabolic stability of the compound in mouse liver microsomes assessed as half life at 1 uM by LC-MS analysis. It counts as ADME, Microsome. The method in brief:
(§3)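 Compound at 1 μM final (from 10 or 20 mM DMSO stocks) was incubated with 0.5 mg/mL pooled human or mouse liver microsomes. The mix held 1.3 mM NADP and 3.3 mM MgCl₂ in 0.1 M PBS pH 7.4, and the reaction was started with 1 U/mL G6PD. Incubation was at 37 °C with shaking, and samples were quenched with cold acetonitrile at 0, 10, 20, 30 and 60 min.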
On the technique in general: Liver microsomes are a subcellular fraction often used to study metabolism.

A short description of data set [7]: Metabolic stability of the compound in human liver microsomes assessed as half life at 1 uM by LC-MS analysis. The data set is classed as ADME, Microsome. An outline of the steps: as §3
Data set [8] concerns Plasmodium cynomolgi. The experiment in a line: Antimalarial activity against sporozoites stage of Plasmodium cynomolgi infected in Rhesus monkey assessed as delay in patency at 1.78 mg/kg/day, po administered one day before infection, on day of infection and one day post infection. It counts as functional. An outline of the steps:
as §2

The test system of data set [9] is Plasmodium cynomolgi. Put plainly: Antimalarial activity against sporozoites stage of Plasmodium cynomolgi infected in Rhesus monkey assessed as delay in patency at 0.316 mg/kg/day, po administered one day before infection, on day of infection and one day post infection. It counts as functional. The method in brief:
as §2

≈ marks a conversion by molar mass, not a printed value.

As a reminder, the half-life is the time needed for the level to fall by half in the phase considered. The term IC50 denotes the concentration that gives 50% inhibition.

Turning to `CC(C)N/C(=N\c1nccn1C(C)C)Nc1ccc(Cl)c(Cl)c1`, the half-life at 1 µM in data set [1] came to 7.8 min; in data set [6], 5.9 min; in [7], 22.5 min. Besides, the IC50 in [2] came to 2.4 µg/mL (≈ 6.77 µM); in data set [3], 0.8 µg/mL (≈ 2.26 µM); in data set [4], 2.6 µg/mL (≈ 7.34 µM). The Time in data set [5] stood at 9 days.
On to `COc1cc(NC(C)CCCN)c2ncccc2c1` (centres undefined) [PRIMAQUINE], for which, in data set [8], the Time came to 5 days.
For `COc1cc(C)c2c(Oc3cccc(C(F)(F)F)c3)c(OC)cc(NC(C)CCCN)c2n1` (centres undefined) [TAFENOQUINE], the Time in [9] worked out at 2 days.
